Laboratory results from ChEMBL document CHEMBL4477178, “Biflorin, Isolated from the Flower Buds of Syzygium aromaticum L., Suppresses LPS-Induced Inflammatory Mediators via STAT1 Inactivation in Macrophages and Protects Mice from Endotoxin Shock” (J Nat Prod, 2016).
Active and inactive are the calls of the source. The calls are words filed in the database; no cut-off is given here.

Columns and labels:
[1] = test system: Peritoneal macrophage; test: Antiinflammatory activity in C57BL/6 mouse peritoneal macrophages assessed as inhibition of LPS-induced TNF-alpha production at 60 uM preincubated for 1 hr followed by LPS challenge for 48 hrs by ELISA method; format: functional; settings: C57BL/6, Peritoneal macrophage
[2] = test system: Rattus norvegicus; test: Antiinflammatory activity in Sprague-Dawley rat assessed as inhibition of croton oil-induced ear edema at 15 mg/kg, ip administered 1 hr before croton oil challenge measured after 3 hrs post challenge relative to control; format: functional
Outline: (§1)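 Male SD rats given compound i.p. (5, 10 or 15 mg/kg) 1 h before topical croton oil (5% in 100 μL acetone) on the inner right ear; the left ear received acetone alone. After 3 h, rats were killed and 6 mm ear punches were taken and measured for thickness. Inhibition calculated relative to the croton-oil-only group; seven rats per group.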

[3] = test system: RAW264.7; test: Cytotoxicity against mouse RAW264.7 cells assessed as cell viability at 60 uM after 24 hrs by MTT assay in absence of LPS; format: cell-based; settings: raw264.7, 24 h
Outline: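 RAW 264.7 seeded at 1 × 10^5 cells/mL, grown overnight, exposed 24 h with or without LPS; MTT (5 mg/mL stock in PBS) added 4 h at 37 °C, formazan dissolved in DMSO, absorbance at 540 nm.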

[4] = test system: RAW264.7; test: Antiinflammatory activity in mouse RAW264.7 cells assessed as inhibition of LPS-induced TNF-alpha production at 60 uM preincubated for 1 hr followed by LPS challenge for 24 hrs by ELISA method; format: functional
Outline: (§2)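 RAW 264.7 cells in DMEM with 10% FBS, plated at 2 × 10^5 cells/mL and incubated overnight. Pretreated with compound (15, 30 or 60 μM) for 1 h, then LPS 10 ng/mL for 24 h. PGE2 measured by competitive colorimetric ELISA, TNF-α and IL-6 by ELISA, in diluted medium. NS-398 3 μM as positive control for PGE2. Mean ± SD, three independent experiments; IC50 given for PGE2.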

[5] = test system: Rattus norvegicus; test: Antiinflammatory activity in Sprague-Dawley rat assessed as inhibition of croton oil-induced ear edema at 10 mg/kg, ip administered 1 hr before croton oil challenge measured after 3 hrs post challenge relative to control; format: functional; outline: as §1
[6] = test system: Rattus norvegicus; test: Antiinflammatory activity in Sprague-Dawley rat assessed as inhibition of croton oil-induced ear edema at 10 mg/kg, ip administered 1 hr before croton oil challenge measured after 3 hrs by hematoxylin and eosin staining based assay; format: functional, organism-based
Outline: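 SD male rats dosed i.p. (10 mg/kg) 1 h before topical croton oil (5% in acetone) on inner right ear; left ear got acetone only. At 3 h rats sacrificed, 6 mm ear punches taken, fixed in 4% paraformaldehyde overnight, paraffin-embedded, H&E-stained for edema and inflammatory cell infiltrate; seven animals per group.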

[7] = test system: Peritoneal macrophage; test: Antiinflammatory activity in C57BL/6 mouse peritoneal macrophages assessed as inhibition of LPS-induced PGE2 production at 60 uM preincubated for 1 hr followed by LPS challenge for 48 hrs by ELISA method; format: functional; settings: C57BL/6, Peritoneal macrophage
[8] = test system: Rattus norvegicus; test: Antiinflammatory activity in Sprague-Dawley rat assessed as reduction in carrageenan induced paw edema at 15 mg/kg, ip administered 1 hr before carrageenan challenge measured at 3 hrs post challenge relative to control; format: functional
Outline: (§3)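 SD rats given compound i.p. (5, 10 or 15 mg/kg) 1 h before subplantar injection of 1% carrageenan in saline (0.1 mL) into the right hind paw. Paw volume measured by plethysmometer at 1, 3 and 5 h. Edema compared with the carrageenan-only group; seven rats per group.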

[9] = test system: Mus musculus; test: Inhibition of LPS-induced COX-2 mRNA expression in C57BL/6 mouse liver at 10 mg/kg, ip pretreated for 1 hr followed by LPS challenge for 6 hrs by qRT-PCR method; format: functional, organism-based
Outline: (§4)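 Male C57BL/6 mice given 10 mg/kg i.p. or vehicle 1 h before LPS (Salmonella enterica, 25 mg/kg i.p.); liver collected 6 h after LPS, frozen at −80 °C. Liver mRNA by SYBR qRT-PCR normalized to β-actin; protein by Western blot for p-STAT1 (Y701, S727). Eight mice per group; mean ± SD.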

[10] = test system: RAW264.7; test: Antiinflammatory activity in mouse RAW264.7 cells assessed as inhibition of LPS-induced COX-2 promoter activity at 60 uM preincubated for 1 hr followed by LPS challenge for 6 to 12 hrs by reporter gene assay; format: functional, cell-based
Outline: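 RAW 264.7 transiently cotransfected with promoter-luciferase construct (pGL3-iNOS, pGL3-COX-2 or pTNF-α-luc) plus phRL-TK internal control; 6 h after transfection pretreated 1 h with 60 μM, then LPS 10 ng/mL for 6 or 12 h. Cells washed in cold PBS, lysed, luciferase read. Mean ± SD, three independent experiments.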

[11] = test system: Rattus norvegicus; test: Antiinflammatory activity in Sprague-Dawley rat assessed as reduction in carrageenan induced paw edema at 5 mg/kg, ip administered 1 hr before carrageenan challenge measured at 3 hrs post challenge relative to control; format: functional; outline: as §3
[12] = target: Mitogen-activated protein kinase 1 and 3 (ERK2 and ERK1) (Mus musculus) (UniProt P63085+Q63844); test: Inhibition of LPS-induced ERK1/2 phosphorylation in mouse RAW264.7 cells at 15 to 60 uM preincubated for 1 hr followed by LPS challenge for 30 mins by Western blot analysis; format: cell-based
Outline: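 RAW 264.7 pretreated 1 h at 15, 30 or 60 μM, then LPS 10 ng/mL for 30 min. Lysates Western-blotted for p-p38, p38, p-JNK, JNK, p-ERK, ERK with β-actin control; ECL, densitometry. Three independent experiments.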

[13] = test system: RAW264.7; test: Antiinflammatory activity in mouse RAW264.7 cells assessed as inhibition of LPS-induced IL-6 mRNA expression at 60 uM after 2 to 12 hrs by qRT-PCR method; format: functional, cell-based
Outline: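 RAW 264.7 stimulated with LPS 10 ng/mL with or without 60 μM for 2, 4, 6 and 12 h. Total RNA (1 μg) reverse-transcribed with MuLV RT and random primer; SYBR green real-time qPCR with gene-specific primers, triplicate Ct normalized to β-actin. Mean ± SD, three independent experiments.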

[14] = test system: RAW264.7; test: Antiinflammatory activity in mouse RAW264.7 cell lysate assessed as inhibition of LPS-induced COX-2 expression preincubated for 1 hr followed by LPS challenge for 24 hrs by Western blot analysis; format: functional, cell-based
Outline: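 RAW 264.7 (DMEM, 10% FBS, 37 °C, 5% CO2) pretreated 1 h at 15, 30 or 60 μM, then LPS 10 ng/mL for 24 h. Lysates run on 10–12% SDS-PAGE, blotted to PVDF, probed with iNOS or COX-2 antibody (1:1000, overnight 4 °C), HRP secondary, ECL; densitometry vs β-actin. Mean ± SD of three independent experiments.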

[15] = test system: Mus musculus; test: In vivo inhibition of LPS-induced STAT1 phosphorylation at Y701 in C57BL/6 mouse liver at 10 mg/kg, ip pretreated for 1 hr followed by LPS challenge for 6 hrs by Western blot analysis; format: functional, organism-based; outline: as §4
[16] = test system: RAW264.7; test: Antiinflammatory activity in mouse RAW264.7 cells assessed as inhibition of LPS-induced PGE2 production preincubated for 1 hr followed by LPS challenge for 24 hrs by ELISA method; format: functional, cell-based; outline: as §2

Sequence of Mitogen-activated protein kinase 1 and 3 (ERK2 and ERK1) (Mus musculus) (P63085 whole entry, looked up): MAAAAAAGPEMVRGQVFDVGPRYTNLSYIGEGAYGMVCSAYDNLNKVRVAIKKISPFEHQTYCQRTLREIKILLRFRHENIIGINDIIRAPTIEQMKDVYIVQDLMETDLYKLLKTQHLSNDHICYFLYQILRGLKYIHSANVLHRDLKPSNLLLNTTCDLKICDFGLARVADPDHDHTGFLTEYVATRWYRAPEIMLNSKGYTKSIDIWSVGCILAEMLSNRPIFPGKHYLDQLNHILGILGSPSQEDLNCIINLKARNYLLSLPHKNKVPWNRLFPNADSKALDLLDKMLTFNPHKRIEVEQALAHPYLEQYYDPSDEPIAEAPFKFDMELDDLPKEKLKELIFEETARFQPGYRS
Sequence of Mitogen-activated protein kinase 1 and 3 (ERK2 and ERK1) (Mus musculus) (Q63844 whole entry, looked up): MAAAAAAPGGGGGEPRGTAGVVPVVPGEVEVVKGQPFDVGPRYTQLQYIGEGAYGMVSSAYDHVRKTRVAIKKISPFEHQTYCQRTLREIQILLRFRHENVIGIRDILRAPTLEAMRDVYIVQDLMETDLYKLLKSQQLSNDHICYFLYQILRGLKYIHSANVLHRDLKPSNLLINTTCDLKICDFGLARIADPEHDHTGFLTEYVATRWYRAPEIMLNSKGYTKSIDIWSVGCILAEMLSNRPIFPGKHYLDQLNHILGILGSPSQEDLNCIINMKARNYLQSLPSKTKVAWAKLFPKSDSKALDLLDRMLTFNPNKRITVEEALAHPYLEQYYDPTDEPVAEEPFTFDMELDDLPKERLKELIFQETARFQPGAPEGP

Cc1cc(=O)c2c(O)c([C@@H]3O[C@H](CO)[C@@H](O)[C@H](O)[C@H]3O)c(O)cc2o1 [BIFLORIN]
inhibition at 60 µM [1]: 77.5%
inhibition in vivo at 15 mg/kg [2]: 74.7%
Activity [3]: Non-Toxic
inhibition at 60 µM [4]: 75%
inhibition in vivo at 10 mg/kg [5]: 44.5%
inhibition [6]: Active
inhibition at 60 µM [7]: 42.2%
inhibition in vivo at 15 mg/kg [8]: 60%
inhibition [9]: Active
inhibition [10]: Active
inhibition in vivo at 5 mg/kg [11]: 26%
inhibition [12]: inactive
inhibition [13]: Active
inhibition [14]: Dose-dependent effect
inhibition [15]: Active
IC50 [16]: 37.1 µM
